JNK3 blocker: JNK3 (human) kinase inhibition; purified JNK3 kinase activity, HTS; inhibition, % at 8 µM; hit rate 0.61% among 60,000; in the data active = inhibition above about 17%;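 note: 0% = DMSO and 100% = reference inhibitor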
Target sequence (P53779 whole entry, looked up): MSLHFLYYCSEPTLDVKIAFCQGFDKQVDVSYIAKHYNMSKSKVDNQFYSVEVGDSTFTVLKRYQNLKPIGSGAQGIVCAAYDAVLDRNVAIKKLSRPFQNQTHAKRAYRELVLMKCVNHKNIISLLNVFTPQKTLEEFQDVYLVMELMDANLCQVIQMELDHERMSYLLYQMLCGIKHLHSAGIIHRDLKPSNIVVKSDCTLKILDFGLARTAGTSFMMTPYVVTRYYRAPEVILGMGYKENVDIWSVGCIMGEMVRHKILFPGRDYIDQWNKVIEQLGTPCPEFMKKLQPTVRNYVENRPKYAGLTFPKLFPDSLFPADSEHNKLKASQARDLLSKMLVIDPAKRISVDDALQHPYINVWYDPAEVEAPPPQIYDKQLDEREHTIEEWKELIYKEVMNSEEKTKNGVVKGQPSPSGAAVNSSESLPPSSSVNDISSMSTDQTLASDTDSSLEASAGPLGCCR
TNAP act mid DEA: activates human TNAP at intermediate phosphate acceptor concentration | P05186 | purified TNAP, CDP-star luminescence, 100 mM DEA, 30 min; active compounds read high; scale: 0 levamisole-inhibited, 1 vehicle-only enzyme | activation factor at 20 µM | 64,000 tested, under 10 active | AID 813;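 active = activation factor of at least 2 at 20 µM, relative to controls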
HEK293 NFkB inh: inhibitors of the PMA/ionomycin-induced NF-kB reporter in HEK293 cells. HEK-293 NF-kB luciferase reporter, luminescence. inhibition, % at 3 µM. hit rate 0.21% among 62,000;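 active = inhibition above the mean of all tested compounds plus 3 SD, cut at about 40% in these data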;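 note: 0% = stimulated DMSO wells and 100% = 10 µM reference inhibitor 5653914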
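Timing: 1 h pretreatment, 16 h stimulation, 37 °C; system: HEK-293 cells with stable firefly luciferase reporter driven by four HIV NF-kB elements; doses: 3 µM once, 0.30% DMSO; measured by: luciferase luminescence; control set: DMSO and 10 µM reference inhibitor; repeats: single test; reagent: PMA plus ionomycin mix as NF-kB-activating stimulus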
PKA inh: blocks human protein kinase A activity. P17612. PKA Kemptide phosphorylation, Kinase-Glo ATP luminescence. inhibition, % at 6 µM. hit rate 0.1% among 65,000. AID 524;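 active = inhibition above the screen-wide mean inhibition plus 3 SD, cut at about 21% in these data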
Hsp90 inh: displaces geldanamycin probe from tumor Hsp90 | P07900 | NCI-N417 lysate Hsp90, Cy3B-geldanamycin FP displacement | inhibition, % at 30 µM | hit rate 0.35% among 64,000 | AID 429;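 active = inhibition above 50%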;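 note: 0% = tracer plus lysate wells and 100% = tracer alone without lysate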
ROCK2 blocker: ROCK2 (human) kinase inhibition | inhibition, % at 6 µM | AID 604 | hit rate 0.35% among 60,000 | purified ROCK2, Kinase-Glo ATP depletion luminescence | O75116;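 active = inhibition above the screen-wide mean inhibition plus 3 SD, cut at about 18% in these data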;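 note: plate controls were DMSO wells for no effect and Y-27632 control wells after no-enzyme background subtraction for full effect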
An asterisk follows results filed as active; . = no result shown. In the library only some 0.94% were active in any assay of this set; here they are far more common.

SMILES	JNK3 blocker	TNAP act mid DEA	HEK293 NFkB inh	PKA inh	Hsp90 inh	ROCK2 blocker
CCOC(=O)c1oc2c(O)c(O)ccc2c(=O)c1-c1nncn1-c1ccccc1	9	1	10	10	61*	7
O=C(O)c1ccc2c3c(ncnc13)-c1ccccc1C2=O	-12	0.8	-2	4	90*	-3
CNc1ncnc2c1ncn2[C@H]1C[C@H](OP(=O)(O)O)[C@@H](COP(=O)(O)O)O1	.	.	.	.	-2	.
COC(=O)c1[nH]c2c(c1C)C(=O)CC(c1ccccc1)C2 (stereo not drawn)	6	1	44*	-1	-3	-4
COc1ccc(-n2ncc3c(N4CCC(C)CC4)ncnc32)cc1	7	0.9	-27	-2	1	0
NCC(O)C1CCCCCCC1 (stereo not drawn)	.	.	.	.	0	.
Cc1cnc(NC(=O)c2c(O)c3cccc4c3n(c2=O)CCC4)s1	2	0.9	7	11	0	5
CC(=O)[C@]1(O)Cc2c(O)c3c(c(O)c2[C@@H](O[C@H]2C[C@H](N)[C@H](O)[C@H](C)O2)C1)C(=O)c1ccccc1C3=O	.	.	.	.	156*	.
N#Cc1c(NCc2ccccc2)ccnc1NCc1cccnc1	75*	0.9	11	4	-2	3
CN(C)c1ccc(-c2nn3c(-c4ccccc4Cl)nnc3s2)cc1	4	1	34	7	-3	4
O=c1c2ccccc2nc(-c2ccccc2)n1CCCn1ccnc1	0	0.8	-4	6	1	0
CCCCCCCC/C=C\CCCCCCCC(=O)NCCO	.	.	.	.	-1	.
Cc1cc(NC(=O)CSc2cn(CCNC(=O)c3ccccc3)c3ccccc23)no1	4	0.9	8	-10	-6	-2
Fc1ccc2nc3[nH]c4ccccc4c3nc2c1	37*	0.9	-27	0	2	4
CNC(=O)[C@H]1O[C@@H](n2cnc3c(NCc4cccc(I)c4)ncnc32)C(O)[C@H]1O (stereo partly drawn)	.	.	.	.	-3	.
CC(=O)c1sc(Nc2ccccn2)nc1C	23*	0.9	12	3	-3	-1
CC1=C(C(=O)OCc2ccc3c(c2)OCO3)C(c2ccc(Cl)cc2)NC(=O)N1 (stereo not drawn)	3	0.9	67*	12	-2	11
Nc1ncnc2c1ncn2[C@@H]1O[C@H](COP(=O)(O)OP(=O)(O)OP(=O)(O)OP(=O)(O)OC[C@@H]2O[C@H](n3cnc4c(N)ncnc43)C(O)[C@@H]2O)[C@H](O)C1O (stereo partly drawn)	.	.	.	.	11	.
CCOC(=O)c1cccc2c1-c1ccccc1/C2=N/O	53*	0.8	-1	5	3	7
c1nc(N2CCCC2)c2[nH]cnc2n1	.	.	21	22*	.	.
Cc1cc2c(ccc3[nH]onc32)n1	-4	0.8	2	29*	-6	18*
N#CC(C#N)=C(N)/C(C#N)=C/c1ccc(O)cc1	.	.	.	.	-6	.
COc1ccc(-c2noc(CCCC(=O)O)n2)cc1	3	1	52*	-1	-2	-2
CC(=O)NCCc1c[nH]c2ccc(O)cc12	.	.	.	.	18	.
O=c1onc2cnc3ccccc3n12	.	.	.	.	22	.
SMILES	JNK3 blocker	TNAP act mid DEA	HEK293 NFkB inh	PKA inh	Hsp90 inh	ROCK2 blocker
N[C@@H](Cc1ccc(O)c(O)c1)C(=O)O	.	.	.	.	30	.
CC(Sc1ccc2ccccc2n1)C(=O)O (stereo not drawn)	39*	0.9	.	7	-1	9
CC1CC(C)CN(c2nc3c(c(=O)[nH]c(=O)n3C)n2CCSc2nc3ccccc3o2)C1 (stereo not drawn)	-3	0.9	12	6	-1	-2
CC(C)C1C2CCC(C2)C1N (stereo not drawn)	.	.	.	.	-2	.
CCCN1C=CC(=C2C(=O)c3ccccc3C2=O)C=C1	56*	0.8	86*	-20	-2	-40
CC1(NCC(O)COc2cccc3[nH]ccc23)CCC(C(C)(C)NC(=O)CBr)CC1 (stereo not drawn)	.	.	.	.	-1	.
CCc1cc2c(=O)n(-c3ccccc3)cnc2s1	8	1	7	6	-1	1
Cc1ccc(C(=O)C2=C(O)C(=O)N(CCCn3ccnc3)C2c2ccc(OC(C)C)cc2)o1 (stereo not drawn)	27*	0.9	1	0	0	-1
COc1cccc2c1C(=O)c1c(O)c3c(c(O)c1C2=O)C[C@@](O)(C(C)=O)C[C@@H]3O[C@H]1C[C@H](N)[C@H](O)[C@H](C)O1	-15	0.7	.	-8	80*	-11
CN(C)C(=O)/N=N/C(=O)N(C)C	.	.	.	.	6	.
COc1cc(C2NC(=O)NC(C)=C2C(=O)OCc2ccccc2)ccc1O (stereo not drawn)	20*	0.8	0	11	-2	8
COc1ccc2ncn(-c3ccccc3)c2c1	30*	0.9	-1	11	0	-2
CCN(CC)c1ccc2cc(-c3nc4ccccc4n3C)c(=O)oc2c1	-10	1.7	40*	0	-1	0
O=S(=O)(c1ccc2c(c1)OCCO2)N1CCC(n2cnc3cc(F)ccc32)CC1	25*	0.9	15	11	-3	6
Cc1cccc(/N=C/c2c(O)cc(C)oc2=O)n1	-4	.	5	10	-7	6
Cc1ccc(S(=O)(=O)C(CCC(=O)N2CCOCC2)S(=O)(=O)c2ccc(C)cc2)cc1	-3	1	13	8	88*	1
